# Experimental data from ChEMBL document CHEMBL5649168, “Discovery of a selective catalytic p300/CBP inhibitor that targets lineage-specific tumours” (Nature, 2017).
# Tests used:
# [1] = target: Mitogen-activated protein kinase 9 (Homo sapiens, UniProt P45984); assay: Inhibition of JNK2 (unknown origin)
# K562 = assay: Antiproliferative activity against human K562 cells assessed as inhibition of cell viability incubated for 3 to 5 days by Celltiter-Glo luminescent assay; format: functional, cell-based
# [2] = target: T1, CREB-binding protein/Histone acetyltransferase p300 (Homo sapiens, UniProt Q09472+Q92793); assay: Inhibition of p300/CBP in human 22Rv1 cells assessed as reduction in H3K9Ac level incubated for 1 hr by Hoechst 33342 staining based high content microscopy analysis; format: cell-based
# In short: (§1)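 Cells received an 8-point half-log dilution series from 10 µM. They were then fixed in 10% formaldehyde (10 min, RT), permeabilised with 0.1% Triton X-100 and blocked with 1% BSA for 1 h. Primary antibodies were applied overnight at 4 °C, followed by Alexa488 anti-rabbit, Alexa555 anti-mouse and Hoechst 33342 for 1 h. Fifteen fields per well were imaged and average mean intensity taken. EC50 came from a sigmoidal fit.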
# NU-DHL-1 = assay: Antiproliferative activity against human NU-DHL-1 cells assessed as inhibition of cell viability incubated for 3 to 5 days by Celltiter-Glo luminescent assay; format: functional, cell-based
# [3] = target: Histone acetyltransferase p300 (Homo sapiens, UniProt Q09472)
# RL = assay: Antiproliferative activity against human RL cells assessed as inhibition of cell viability incubated for 3 to 5 days by Celltiter-Glo luminescent assay; format: functional, cell-based
# KARPAS-422 = assay: Antiproliferative activity against human KARPAS-422 cells assessed as inhibition of cell viability incubated for 3 to 5 days by Celltiter-Glo luminescent assay; format: functional, cell-based
# RCK8 = assay: Antiproliferative activity against human RCK8 cells assessed as inhibition of cell viability incubated for 3 to 5 days by Celltiter-Glo luminescent assay; format: functional, cell-based
# WSU-NHL = assay: Antiproliferative activity against human WSU-NHL cells assessed as inhibition of cell viability incubated for 3 to 5 days by Celltiter-Glo luminescent assay; format: functional, cell-based
# L-363 = assay: Antiproliferative activity against human L-363 cells assessed as inhibition of cell viability incubated for 3 to 5 days by Celltiter-Glo luminescent assay; format: functional, cell-based
# ULA = assay: Antiproliferative activity against human ULA cells assessed as inhibition of cell viability incubated for 3 to 5 days by Celltiter-Glo luminescent assay; format: functional, cell-based
# Toledo = assay: Antiproliferative activity against human Toledo cells assessed as inhibition of cell viability incubated for 3 to 5 days by Celltiter-Glo luminescent assay; format: functional, cell-based
# NCI-H2444 = assay: Antiproliferative activity against human NCI-H2444 cells assessed as inhibition of cell viability incubated for 3 to 5 days by Celltiter-Glo luminescent assay; format: functional, cell-based
# [4] = target: T1, CREB-binding protein/Histone acetyltransferase p300; assay: Inhibition of p300/CBP in human 22Rv1 cells assessed as reduction in H3K9Ac level incubated for 24 hrs by Hoechst 33342 staining based high content microscopy analysis; format: cell-based; in short: as §1
# [5] = target: Serine/threonine-protein kinase PAK 4 (Homo sapiens, UniProt O96013); assay: Inhibition of PAK4KD (unknown origin)
# [6] = target: Serine/threonine-protein kinase D3 (Homo sapiens, UniProt O94806); assay: Inhibition of PRKCN (unknown origin)
# SK-MEL-1 = assay: Antiproliferative activity against human SK-MEL-1 cells assessed as inhibition of cell viability incubated for 3 to 5 days by Celltiter-Glo luminescent assay; format: functional, cell-based
# SK-MEL-5 = assay: Antiproliferative activity against human SK-MEL-5 cells assessed as inhibition of cell viability incubated for 3 to 5 days by Celltiter-Glo luminescent assay; format: functional, cell-based
# MOLT-4 = assay: Antiproliferative activity against human MOLT-4 cells assessed as inhibition of cell viability incubated for 3 to 5 days by Celltiter-Glo luminescent assay; format: functional, cell-based
# [7] = target: Epidermal growth factor receptor (Homo sapiens, UniProt P00533); assay: Inhibition of EGFR (unknown origin)
# NU-DUL-1 = assay: Antiproliferative activity against human NU-DUL-1 cells assessed as inhibition of cell viability incubated for 3 to 5 days by Celltiter-Glo luminescent assay; format: functional, cell-based
# COLO-679 = assay: Antiproliferative activity against human COLO-679 cells assessed as inhibition of cell viability incubated for 3 to 5 days by Celltiter-Glo luminescent assay; format: functional, cell-based
# [8] = target: cAMP-dependent protein kinase (PKA) (Homo sapiens, UniProt P22694+P17612+P22612); assay: Inhibition of PKA (unknown origin); format: protein assay
# 4T1 = assay: Antiproliferative activity against mouse 4T1 cells assessed as inhibition of cell viability incubated for 3 to 5 days by Celltiter-Glo luminescent assay; format: functional, cell-based
# [9] = target: Hepatocyte growth factor receptor (Homo sapiens, UniProt P08581); assay: Inhibition of c-MET (unknown origin)
# OCI-Ly3 = assay: Antiproliferative activity against human OCILY3 cells assessed as inhibition of cell viability incubated for 3 to 5 days by Celltiter-Glo luminescent assay; format: functional, cell-based
# [10] = Inhibition of CDK7/Cyclin H (unknown origin); design: species or system Homo sapiens
# [11] = Cmax in CB17 SCID mouse xenografted with LuCaP-77 CR cell at 200 mg/kg, ip administered for 7 days; format: ADME, organism-based; details: in vivo, time 7 day
# T1 sequence (Q09472 whole entry, looked up): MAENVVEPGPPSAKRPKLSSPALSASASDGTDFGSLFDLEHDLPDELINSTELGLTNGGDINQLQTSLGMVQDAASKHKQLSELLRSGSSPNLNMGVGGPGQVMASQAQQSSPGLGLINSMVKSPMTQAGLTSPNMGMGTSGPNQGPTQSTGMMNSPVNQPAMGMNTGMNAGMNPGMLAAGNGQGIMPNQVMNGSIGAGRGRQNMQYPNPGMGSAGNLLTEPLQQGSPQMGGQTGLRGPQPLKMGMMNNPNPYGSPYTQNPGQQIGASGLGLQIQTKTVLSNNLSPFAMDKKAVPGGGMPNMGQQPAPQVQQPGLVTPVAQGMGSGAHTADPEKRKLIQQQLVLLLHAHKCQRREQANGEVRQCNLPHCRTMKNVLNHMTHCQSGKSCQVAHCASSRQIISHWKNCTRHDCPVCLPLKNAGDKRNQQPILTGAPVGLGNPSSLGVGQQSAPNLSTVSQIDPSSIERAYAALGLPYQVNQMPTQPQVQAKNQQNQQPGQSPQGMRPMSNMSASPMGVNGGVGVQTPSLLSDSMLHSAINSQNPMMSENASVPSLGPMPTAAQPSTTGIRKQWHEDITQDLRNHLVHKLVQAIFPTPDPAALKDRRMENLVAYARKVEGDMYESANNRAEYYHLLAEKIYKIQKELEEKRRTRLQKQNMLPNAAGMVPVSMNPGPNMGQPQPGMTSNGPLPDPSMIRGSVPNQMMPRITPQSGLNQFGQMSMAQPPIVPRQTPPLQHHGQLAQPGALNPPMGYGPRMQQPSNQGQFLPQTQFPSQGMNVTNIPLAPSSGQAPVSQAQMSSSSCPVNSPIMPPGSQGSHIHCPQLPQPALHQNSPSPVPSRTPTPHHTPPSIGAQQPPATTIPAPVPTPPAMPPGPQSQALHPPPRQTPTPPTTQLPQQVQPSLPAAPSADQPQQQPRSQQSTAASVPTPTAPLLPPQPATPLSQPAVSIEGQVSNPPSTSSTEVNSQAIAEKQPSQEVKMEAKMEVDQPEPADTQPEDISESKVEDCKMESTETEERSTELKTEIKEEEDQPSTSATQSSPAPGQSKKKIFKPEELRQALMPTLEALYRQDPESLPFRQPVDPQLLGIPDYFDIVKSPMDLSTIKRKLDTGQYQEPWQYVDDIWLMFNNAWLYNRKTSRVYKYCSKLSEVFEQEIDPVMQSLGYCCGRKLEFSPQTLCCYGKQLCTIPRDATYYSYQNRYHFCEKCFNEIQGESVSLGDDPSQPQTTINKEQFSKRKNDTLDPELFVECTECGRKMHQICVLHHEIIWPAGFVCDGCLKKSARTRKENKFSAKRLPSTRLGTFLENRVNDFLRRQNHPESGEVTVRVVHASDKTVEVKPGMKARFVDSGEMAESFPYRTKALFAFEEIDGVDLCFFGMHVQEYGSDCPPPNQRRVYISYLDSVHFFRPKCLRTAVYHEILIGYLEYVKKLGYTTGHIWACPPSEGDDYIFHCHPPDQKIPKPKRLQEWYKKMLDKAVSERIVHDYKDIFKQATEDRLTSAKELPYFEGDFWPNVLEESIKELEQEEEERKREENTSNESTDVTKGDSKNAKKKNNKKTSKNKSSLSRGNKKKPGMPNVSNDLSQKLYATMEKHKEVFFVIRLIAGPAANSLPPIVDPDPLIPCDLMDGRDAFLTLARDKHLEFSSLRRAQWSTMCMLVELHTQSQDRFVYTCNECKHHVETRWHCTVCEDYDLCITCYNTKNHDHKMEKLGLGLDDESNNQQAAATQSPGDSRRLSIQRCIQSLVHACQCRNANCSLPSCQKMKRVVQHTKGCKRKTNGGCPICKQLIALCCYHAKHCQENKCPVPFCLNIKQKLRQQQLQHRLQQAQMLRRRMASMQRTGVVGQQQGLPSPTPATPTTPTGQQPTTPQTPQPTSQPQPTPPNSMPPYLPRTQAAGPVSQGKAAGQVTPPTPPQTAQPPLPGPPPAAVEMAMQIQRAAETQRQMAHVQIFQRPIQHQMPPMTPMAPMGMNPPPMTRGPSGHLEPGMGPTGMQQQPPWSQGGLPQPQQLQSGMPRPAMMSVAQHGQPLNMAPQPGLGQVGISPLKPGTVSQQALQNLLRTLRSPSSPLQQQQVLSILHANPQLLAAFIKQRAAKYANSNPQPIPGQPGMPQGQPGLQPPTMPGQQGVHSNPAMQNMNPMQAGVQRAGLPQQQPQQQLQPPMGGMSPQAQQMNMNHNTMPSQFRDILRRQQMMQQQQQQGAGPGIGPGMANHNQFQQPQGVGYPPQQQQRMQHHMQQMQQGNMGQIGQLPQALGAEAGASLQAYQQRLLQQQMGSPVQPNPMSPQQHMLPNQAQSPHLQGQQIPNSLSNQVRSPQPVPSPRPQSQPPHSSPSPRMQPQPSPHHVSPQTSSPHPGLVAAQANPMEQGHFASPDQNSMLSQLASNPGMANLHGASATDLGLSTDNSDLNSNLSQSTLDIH
# T1 sequence (Q92793 whole entry, looked up): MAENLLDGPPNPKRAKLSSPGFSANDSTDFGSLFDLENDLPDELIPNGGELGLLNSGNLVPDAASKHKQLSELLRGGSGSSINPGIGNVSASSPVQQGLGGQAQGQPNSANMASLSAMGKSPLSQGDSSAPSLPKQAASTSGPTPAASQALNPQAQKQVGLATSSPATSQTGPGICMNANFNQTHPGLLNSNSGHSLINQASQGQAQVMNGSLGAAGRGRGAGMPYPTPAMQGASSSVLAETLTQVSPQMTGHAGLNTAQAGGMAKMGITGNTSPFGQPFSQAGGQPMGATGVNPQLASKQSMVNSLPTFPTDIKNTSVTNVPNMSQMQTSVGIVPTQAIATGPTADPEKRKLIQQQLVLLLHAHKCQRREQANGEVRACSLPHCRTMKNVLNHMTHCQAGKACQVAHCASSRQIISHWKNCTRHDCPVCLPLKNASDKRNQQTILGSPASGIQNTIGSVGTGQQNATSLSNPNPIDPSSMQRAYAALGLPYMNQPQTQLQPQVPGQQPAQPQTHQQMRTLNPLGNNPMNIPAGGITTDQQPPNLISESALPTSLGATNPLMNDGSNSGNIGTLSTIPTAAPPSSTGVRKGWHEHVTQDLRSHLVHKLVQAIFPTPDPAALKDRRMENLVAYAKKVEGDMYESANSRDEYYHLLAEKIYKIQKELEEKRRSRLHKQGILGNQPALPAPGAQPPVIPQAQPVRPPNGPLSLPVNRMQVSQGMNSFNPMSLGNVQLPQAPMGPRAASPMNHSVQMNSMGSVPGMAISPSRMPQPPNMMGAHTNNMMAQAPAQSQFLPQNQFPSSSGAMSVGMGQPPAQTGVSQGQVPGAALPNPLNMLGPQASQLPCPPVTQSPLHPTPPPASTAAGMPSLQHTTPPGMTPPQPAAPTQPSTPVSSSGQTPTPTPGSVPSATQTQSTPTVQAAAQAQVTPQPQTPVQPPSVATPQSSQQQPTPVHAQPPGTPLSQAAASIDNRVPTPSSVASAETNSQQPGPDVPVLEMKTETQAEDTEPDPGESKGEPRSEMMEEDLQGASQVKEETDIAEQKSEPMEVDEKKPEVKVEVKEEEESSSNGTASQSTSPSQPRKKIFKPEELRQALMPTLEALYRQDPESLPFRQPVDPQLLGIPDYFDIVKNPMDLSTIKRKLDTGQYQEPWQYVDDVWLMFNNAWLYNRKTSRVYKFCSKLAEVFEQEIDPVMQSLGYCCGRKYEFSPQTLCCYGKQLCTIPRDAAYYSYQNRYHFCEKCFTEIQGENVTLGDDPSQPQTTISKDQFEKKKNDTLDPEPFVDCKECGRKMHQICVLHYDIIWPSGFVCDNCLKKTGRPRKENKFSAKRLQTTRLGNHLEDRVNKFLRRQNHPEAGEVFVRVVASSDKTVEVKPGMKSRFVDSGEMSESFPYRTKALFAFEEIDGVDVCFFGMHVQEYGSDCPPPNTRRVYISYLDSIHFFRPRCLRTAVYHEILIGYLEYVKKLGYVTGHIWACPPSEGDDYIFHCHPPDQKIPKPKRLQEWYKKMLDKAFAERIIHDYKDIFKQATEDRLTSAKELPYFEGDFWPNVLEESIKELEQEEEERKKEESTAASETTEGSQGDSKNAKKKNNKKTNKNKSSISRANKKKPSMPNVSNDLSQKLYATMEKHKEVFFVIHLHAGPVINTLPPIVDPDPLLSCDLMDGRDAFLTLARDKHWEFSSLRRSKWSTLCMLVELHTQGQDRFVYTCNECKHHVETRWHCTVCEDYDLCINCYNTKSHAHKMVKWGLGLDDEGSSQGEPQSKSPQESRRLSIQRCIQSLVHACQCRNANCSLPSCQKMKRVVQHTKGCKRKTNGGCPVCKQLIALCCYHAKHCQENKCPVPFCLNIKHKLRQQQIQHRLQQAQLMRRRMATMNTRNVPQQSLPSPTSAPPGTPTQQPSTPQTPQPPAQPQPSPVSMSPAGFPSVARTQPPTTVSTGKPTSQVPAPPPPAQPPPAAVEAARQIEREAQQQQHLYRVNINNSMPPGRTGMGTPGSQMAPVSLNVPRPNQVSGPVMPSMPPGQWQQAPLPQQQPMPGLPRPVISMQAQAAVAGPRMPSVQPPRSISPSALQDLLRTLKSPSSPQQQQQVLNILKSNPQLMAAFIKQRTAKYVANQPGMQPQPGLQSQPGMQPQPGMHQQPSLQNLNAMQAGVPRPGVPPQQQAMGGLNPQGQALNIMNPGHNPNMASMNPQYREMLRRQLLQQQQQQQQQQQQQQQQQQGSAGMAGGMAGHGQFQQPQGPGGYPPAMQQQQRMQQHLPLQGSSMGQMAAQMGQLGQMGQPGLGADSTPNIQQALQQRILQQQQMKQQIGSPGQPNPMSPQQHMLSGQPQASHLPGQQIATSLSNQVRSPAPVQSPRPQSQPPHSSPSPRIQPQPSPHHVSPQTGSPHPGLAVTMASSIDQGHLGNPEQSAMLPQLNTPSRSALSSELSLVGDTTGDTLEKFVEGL
# Histone acetyltransferase p300, sequence (Q09472 whole entry): as the sequence (Q09472 whole entry, looked up) above
smiles,measurement,setting,value
CNC(=O)Nc1ccc2c(c1)CC[C@@]21OC(=O)N(CC(=O)N(Cc2ccc(F)cc2)[C@@H](C)C(F)(F)F)C1=O [A-485],IC50,[1],> 10 µM
same,EC50,K562,1270 nM
same,INH,[2],> 10 µM
same,EC50,NU-DHL-1,530 nM
same,ΔTm,[3],5.8 °C
same,EC50,RL,1050 nM
same,EC50,KARPAS-422,250 nM
same,EC50,RCK8,590 nM
same,EC50,WSU-NHL,1060 nM
same,EC50,L-363,510 nM
same,EC50,ULA,550 nM
same,EC50,Toledo,490 nM
same,EC50,NCI-H2444,5.92 µM
same,INH,[4],> 10 µM
same,IC50,[5],> 10 µM
same,IC50,[6],> 10 µM
same,EC50,SK-MEL-1,570 nM
same,EC50,SK-MEL-5,910 nM
same,EC50,MOLT-4,> 10 µM
same,IC50,[7],> 10 µM
same,EC50,NU-DUL-1,480 nM
same,EC50,COLO-679,2260 nM
same,IC50,[8],> 10 µM
same,EC50,4T1,> 10 µM
same,IC50,[9],> 10 µM
same,EC50,OCI-Ly3,490 nM
same,IC50,[10],> 10 µM
same,Cmax,[11],242 µg/mL
